Series [1] relates to Mus musculus. Description: Induction of flushing response in ip dosed C57/BL6 mouse. The series is classed as organism-based, C57Bl/6. The following applies: in vivo. In a few lines:
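Male C57Bl/6 mice, 8-10 weeks, anesthetized with Nembutal i.p. (80 mg/10 ml/kg). Laser Doppler perfusion imaging centred on the ventral right ear. After a 3 min baseline, vehicle or agonist is given i.p. (5 ml/kg) and readings continue about 15 min. Output is % change from pre-injection baseline, 3-26 animals per group.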

The test system of the next series is Adipocyte. Description: Inhibition of isoproterenol-induced lipolysis in human subcutaneous adipocytes after 5 hrs.
The next series deals with Rattus norvegicus. Description: Reduction of free fatty acid level in po dosed Sprague-Dawley rat plasma relative to baseline. The series is classed as functional. More on the design: scale not given: the % may be the effect or the level left. The method in brief: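 Male Sprague-Dawley rats, 7-10 weeks (~350 g), jugular vein cannulated, fasted 16 hr. Baseline blood drawn, then oral vehicle (PBS, 5% HPBCD or 0.5% methylcellulose) or drug at 2 ml/kg. Blood sampled via cannula at set times; serum NEFA assayed by NEFA-C kit, A550. Expressed as % baseline FFA, four or more independent experiments.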

Series [2] concerns Mus musculus. Description: Reduction of free fatty acid level in ip dosed C57/BL6 mouse plasma after 10 mins. Particulars: C57Bl/6. The series is classed as functional, organism-based. The method in brief:
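Male C57Bl/6 mice, 8-10 weeks (~25 g), fasted 16 hr, dosed i.p. with compound in PBS or PBS vehicle (5 ml/kg). Killed after 10 min; cardiac blood taken and serum obtained by centrifugation at 4°C. NEFA measured colorimetrically with the NEFA-C two-reagent kit, 37°C incubations, A550. Three or more experiments in triplicate; one-way ANOVA with Bonferroni.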

The subject of series [3] is Mus musculus. The series can be described thus: Inhibition of nicotinic acid induced flushing response in ip dosed C57/BL6 mouse. Type of series: functional, organism-based. The following applies: C57Bl/6. In a few lines: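 Laser Doppler ear flushing in anesthetized male C57Bl/6 mice. Vehicle or competing agonist is given i.p. together with Nembutal, 10 min before baseline. After a 3 min baseline, nicotinic acid 30 mg/kg i.p. is injected. Response is % change from pre-nicotinic acid baseline, 5 or 11 animals per group.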

Activity calls are given as the source filed them. The rule behind the calls is not given here.

The values below come from ChEMBL document CHEMBL1147980, “Nicotinic acid receptor agonists differentially activate downstream effectors” (J Biol Chem, 2007).

As usually defined, the EC50 is the concentration at which the effect is half-maximal.

As to `O=C(O)c1cc(Cc2cccc(Cl)c2)[nH]n1`, the Activity entry with Mus musculus [1] is “Non-toxic”.
The molecule `Cc1cc(C(=O)O)on1` yielded an EC50 with Adipocyte of 5.3 µM. Moreover, the Activity entry in the series with Mus musculus [1] was “Toxic”; in the series with Rattus norvegicus, 75%.
On to `CC(C)c1cc(C(=O)O)n[nH]1`, for which the Activity entry in the series on Mus musculus [2] is “Dose-dependent effect”; in the series with Mus musculus [1] it was “Non-toxic”; in the series on Rattus norvegicus, 75%.
For the molecule `Cc1cc(C(=O)O)n[nH]1`, the Activity result with Mus musculus [2] is “Dose-dependent effect”; in the series with Mus musculus [1] it was “Toxic”; with Rattus norvegicus it was 75%. The molecule also had an EC50 in the series with Adipocyte of 1.4 µM.
With `O=C(O)c1cc(Cc2cccc(Cl)c2)n[nH]1`, the Activity result with Mus musculus [2] is “Dose-dependent effect”; with Rattus norvegicus, 75%. For the same molecule, in the series with Adipocyte, the midpoint of the response, the EC50, lay at 72.5 µM. Further, in the series on Mus musculus [3], the result was Active.
For the molecule `O=C(O)c1cc(Cc2cccc(F)c2)[nH]n1`, the Activity entry in the series on Mus musculus [2] was “Dose-dependent effect”; in the series on Mus musculus [1], “Non-toxic”; in the series on Rattus norvegicus, 75%. Further, in the series on Adipocyte, the EC50 came to 32.6 µM.
For the molecule `O=C(O)c1cccnc1` [NIACIN], in the series with Adipocyte, it took 0.9 µM to reach a half-maximal effect (EC50). The Activity result in the series on Mus musculus [1] is on record as “Toxic”.
Regarding `O=C(O)c1cc(Cc2cccc(Br)c2)[nH]n1`, the Activity result in the series with Mus musculus [2] was “Dose-dependent effect”; in the series on Mus musculus [1], “Non-toxic”; with Rattus norvegicus, 75%. In the series with Adipocyte, this molecule came in with an EC50 of 103 µM.
